The values that follow come from ChEMBL document CHEMBL2439963, “Synthetic trimethyllysine receptors that bind histone 3, trimethyllysine 27 (H3K27me3) and disrupt its interaction with the epigenetic reader protein CBX7” (Bioorg Med Chem, 2013).

Assay [1] can be described thus: Inhibition of synthetic H3K27me3 peptide interaction to CBX7 after 15 mins by fluorescence polarization assay. An outline of the steps:
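Calixarene was added at 0–10 mM, dissolved in water with 4 equiv NaOH. Incubated 15 min in the dark and read at ex 450/em 530 nm. mP was normalized to % complex, IC50 taken from a sigmoidal fit, triplicates averaged.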
Background: Polarisation of emitted light reports the rotation of a fluorescent probe.

A short description of assay [2]: Displacement of calixarene-LCG from synthetic H3K27me3 peptide. Put shortly:
(§1)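 Competitive lucigenin displacement: 0.5 µM lucigenin plus 1.25 µM calixarene in 0.01 M phosphate buffer pH 7.4, titrated with Ac-capped peptide (H3K27 0–1.5 mM; H3K27me3 0–0.5 mM). Emission read at λex 369 nm, λem 485 nm. Kd fitted by cubic competitive binding equations, with host–dye constant fixed from the prior direct titration. Duplicate determinations averaged.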

Assay [3] is described as follows: Displacement of calixarene-LCG from synthetic H3K27 peptide. Put shortly:
as §1

A short description of assay [4]: Displacement of calixarene-LCG from synthetic H3K27 peptide by isothermal titration calorimetry analysis. In general terms: In ITC the heat of successive injections is recorded.
A short description of assay [5]: Displacement of calixarene-LCG from synthetic H3K27me3 peptide by isothermal titration calorimetry analysis.

SMILES strings stand for the structures.

On to `O=S(=O)(O)c1cc2c(O)c(c1)Cc1cc(S(=O)(=O)O)cc(c1O)Cc1cc(S(=O)(=O)O)cc(c1O)Cc1cc(S(=O)(=O)O)cc(c1O)C2`, for which half-maximal inhibition in assay [1] (IC50) required 2500 µM. The figures for the dissociation constant (Kd) in assay [2] and in assay [3] were 5.4 µM and 220 µM, respectively.
In the case of `N#Cc1ccc(-c2cc3c(O)c(c2)Cc2cc(S(=O)(=O)O)cc(c2O)Cc2cc(S(=O)(=O)O)cc(c2O)Cc2cc(S(=O)(=O)O)cc(c2O)C3)cc1`, in assay [1], the IC50 (in general, the point on the concentration scale where inhibition reaches its midpoint) came out at 370 µM. Besides, the Kd (in general, the free concentration of one partner at which half of the binding sites on the other are occupied at equilibrium, for simple one-to-one binding) was 0.88 µM in assay [2] and 11.3 µM in assay [3].
In turn, `O=S(=O)(O)c1cc2c(O)c(c1)Cc1cc(S(=O)(=O)O)cc(c1O)Cc1cc(S(=O)(=O)O)cc(c1O)Cc1cc(Br)cc(c1O)C2` gave an IC50 in assay [1] of 470 µM. In addition, the values for the equilibrium dissociation constant (Kd) in assay [2] and in assay [3] were 0.7 µM and 13.3 µM, respectively.
For the compound `NC(=O)c1ccc(-c2cc3c(O)c(c2)Cc2cc(S(=O)(=O)O)cc(c2O)Cc2cc(S(=O)(=O)O)cc(c2O)Cc2cc(S(=O)(=O)O)cc(c2O)C3)cc1`, it took 590 µM to reach half-maximal inhibition in assay [1] (IC50). The results for the equilibrium dissociation constant (Kd) in assay [2] and in assay [3] were 1.86 µM and 23 µM, respectively.
Compound `O=[N+]([O-])c1cc2c(O)c(c1)Cc1cc(S(=O)(=O)O)cc(c1O)Cc1cc(S(=O)(=O)O)cc(c1O)Cc1cc(S(=O)(=O)O)cc(c1O)C2` gave a 50% inhibitory concentration (IC50) in assay [1] above 5000 µM. Also, the values for the equilibrium dissociation constant (Kd) in assay [2] and in assay [3] were 10 µM and 30 µM, respectively.
In assay [1], `COc1ccc(-c2cc3c(O)c(c2)Cc2cc(S(=O)(=O)O)cc(c2O)Cc2cc(S(=O)(=O)O)cc(c2O)Cc2cc(S(=O)(=O)O)cc(c2O)C3)cc1` came in with an IC50 of 360 µM. In addition, the figures for the Kd in assay [2] and in assay [3] were 0.78 µM and 20 µM, respectively.
For `O=S(=O)(O)c1cc2c(O)c(c1)Cc1cc(S(=O)(=O)O)cc(c1O)Cc1cc(S(=O)(=O)O)cc(c1O)Cc1cc(-c3ccccc3)cc(c1O)C2`, the Kd was 51.4 µM in assay [4], 4.03 µM in assay [5], 0.75 µM in assay [2] and 19 µM in assay [3]. Besides, the midpoint of inhibition in assay [1], the IC50, lay at 510 µM.
On to `Cc1ccc(-c2cc3c(O)c(c2)Cc2cc(S(=O)(=O)O)cc(c2O)Cc2cc(S(=O)(=O)O)cc(c2O)Cc2cc(S(=O)(=O)O)cc(c2O)C3)cc1`, for which 230 µM corresponded to half-maximal inhibition in assay [1] (IC50). The dissociation constant Kd in assay [2] is 0.34 µM; in assay [3], 2.7 µM.
On the same counts, the results for `Cc1ccc(S(=O)(=O)Nc2cc3c(O)c(c2)Cc2cc(S(=O)(=O)O)cc(c2O)Cc2cc(S(=O)(=O)O)cc(c2O)Cc2cc(S(=O)(=O)O)cc(c2O)C3)cc1` are above 2000 µM, above 100 µM and above 100 µM.
On the same counts, the results for `COc1cccc(-c2cc3c(O)c(c2)Cc2cc(S(=O)(=O)O)cc(c2O)Cc2cc(S(=O)(=O)O)cc(c2O)Cc2cc(S(=O)(=O)O)cc(c2O)C3)c1OC` are 1700 µM, 2.13 µM and 25 µM.
